# According to ChEMBL document CHEMBL2177030:
# Activity calls are given as the source filed them. The calls are words filed in the database; no cut-off is given here.
# How the values were obtained:
# [1] = target: T1, Pancreatic triacylglycerol lipase (Homo sapiens) (UniProt P16233); test: Inhibition of human recombinant pancreatic lipase expressed in Pichia pastoris at 200 molar excess compound concentration pre-incubated for 2 hrs with enzyme before substrate addition by pH-stat technique
# T1 sequence (whole entry): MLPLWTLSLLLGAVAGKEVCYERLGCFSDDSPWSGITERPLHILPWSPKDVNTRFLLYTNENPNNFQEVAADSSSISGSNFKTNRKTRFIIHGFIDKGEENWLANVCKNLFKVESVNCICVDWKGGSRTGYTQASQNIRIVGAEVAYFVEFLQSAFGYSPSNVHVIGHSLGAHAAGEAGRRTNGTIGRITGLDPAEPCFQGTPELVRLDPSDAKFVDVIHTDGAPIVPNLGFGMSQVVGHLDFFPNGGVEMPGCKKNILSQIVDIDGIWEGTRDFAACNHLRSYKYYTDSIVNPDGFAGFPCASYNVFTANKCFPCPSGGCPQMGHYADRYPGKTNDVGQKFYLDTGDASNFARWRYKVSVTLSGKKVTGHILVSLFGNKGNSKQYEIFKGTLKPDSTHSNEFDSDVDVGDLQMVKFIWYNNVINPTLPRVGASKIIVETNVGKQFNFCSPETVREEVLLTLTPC
# [2] = target: T2, Pancreatic lipase-related protein 2 (Cavia porcellus) (UniProt P81139); test: Inhibition of guinea pig recombinant PLRP2 expressed in Aspergillus oryzae at 200 molar excess compound concentration pre-incubated for 2 hrs with enzyme before substrate addition by pH-stat technique
# T2 sequence (whole entry): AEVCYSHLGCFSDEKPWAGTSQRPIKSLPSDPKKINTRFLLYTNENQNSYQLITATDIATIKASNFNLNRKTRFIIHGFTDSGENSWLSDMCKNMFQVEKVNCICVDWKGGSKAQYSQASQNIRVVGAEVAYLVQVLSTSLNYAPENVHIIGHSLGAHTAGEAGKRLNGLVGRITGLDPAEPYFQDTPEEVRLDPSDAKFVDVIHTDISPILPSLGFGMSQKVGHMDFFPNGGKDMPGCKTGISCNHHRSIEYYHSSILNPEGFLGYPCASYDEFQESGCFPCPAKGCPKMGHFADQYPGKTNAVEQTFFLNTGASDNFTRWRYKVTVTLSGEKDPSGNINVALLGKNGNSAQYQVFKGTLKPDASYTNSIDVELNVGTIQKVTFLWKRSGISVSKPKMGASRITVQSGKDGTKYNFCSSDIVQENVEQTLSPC
# [3] = target: T3, Gastric triacylglycerol lipase (Canis lupus familiaris) (UniProt P80035); test: Inhibition of dog recombinant gastric lipase expressed in transgenic maize at 200 molar excess compound concentration pre-incubated for 2 hrs with enzyme before substrate addition by pH-stat technique; type: single protein; conditions: Stomach
# T3 sequence (whole entry): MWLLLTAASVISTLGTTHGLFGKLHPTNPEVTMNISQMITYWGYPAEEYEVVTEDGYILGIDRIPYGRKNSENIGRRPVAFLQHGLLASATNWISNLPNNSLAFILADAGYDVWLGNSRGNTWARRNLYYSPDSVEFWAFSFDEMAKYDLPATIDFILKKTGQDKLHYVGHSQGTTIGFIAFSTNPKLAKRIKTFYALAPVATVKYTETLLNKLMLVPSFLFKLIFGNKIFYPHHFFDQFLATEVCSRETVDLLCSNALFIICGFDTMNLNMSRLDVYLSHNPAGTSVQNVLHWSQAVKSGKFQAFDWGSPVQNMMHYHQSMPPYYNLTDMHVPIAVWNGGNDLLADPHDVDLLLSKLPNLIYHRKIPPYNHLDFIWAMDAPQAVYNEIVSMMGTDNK
# [4] = target: Monoacylglycerol lipase (Mycobacterium tuberculosis H37Rv) (UniProt O07427); test: Inhibition of Mycobacterium tuberculosis Rv0183 pre-incubated for 30 mins with enzyme before substrate addition by pH-stat technique
# Outline: (§1)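 Rv0183 was preincubated 30 min at 25 °C without NaTDC at inhibitor molar excess 2, 4, 20, 40 or 100. Residual monoglyceride lipase activity was measured by pH-stat at 37 °C with MC18 emulsion, pH 8.0, 3 mM NaTDC. xI50 was read from the residual-activity curve. Solvent controls were run. At least duplicate.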
# [5] = target: T4, Cutinase 1 (Fusarium vanettenii) (UniProt P00590); test: Inhibition of Fusarium solani pisi cutinase pre-incubated for 30 mins with enzyme before substrate addition by pH-stat technique
# T4 sequence (whole entry): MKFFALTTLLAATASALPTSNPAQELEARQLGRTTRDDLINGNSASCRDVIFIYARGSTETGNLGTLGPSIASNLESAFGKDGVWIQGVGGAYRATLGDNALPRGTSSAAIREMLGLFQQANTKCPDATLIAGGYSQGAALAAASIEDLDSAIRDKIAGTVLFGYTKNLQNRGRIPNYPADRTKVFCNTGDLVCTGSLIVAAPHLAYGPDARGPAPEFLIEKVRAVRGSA
# Outline: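 Cutinase was preincubated for 30 min at 25 °C in 2 mM NaTDC, substrate absent, at inhibitor molar excess xI 2, 4, 20, 40 or 100. Residual activity was measured by pH-stat at 37 °C on TC4 emulsion at pH 8.0 with 0.25 mM NaTDC. xI50 is the molar excess giving 50% activity. Isopropanol controls were run. At least duplicate.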
# [6] = tested on: Mycobacterium tuberculosis; test: Inhibition of Mycobacterium tuberculosis LipY pre-incubated for 30 mins with enzyme before substrate addition by pH-stat technique
# Outline: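 Without NaTDC, LipY was incubated 30 min at 25 °C with inhibitor at xI 2–100. Residual activity was determined by pH-stat at 37 °C on TC4 in 2.5 mM Tris-HCl pH 7.5, 300 mM NaCl, 3 mM NaTDC. xI50 was taken from activity versus molar excess. Isopropanol-only controls were run. At least duplicate.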
# [7] = target: T4, Cutinase 1 (Fusarium vanettenii); test: (§2) Inhibition of Fusarium solani pisi cutinase assessed as covalent bond formation with enzyme serine residue by measuring change in molecular weight of enzyme-compound complexes at 40 molar excess compound concentration pre-incubated for 30 mins with enzyme before substrate addition by MALDI-TOF mass spectrometry method
# Outline: (§3)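 Each enzyme was preincubated with the inhibitor for 30 min at 25 °C at xI 40, with the inhibitor taken from a 5 mg/mL isopropanol stock. Intact masses of native and inhibited protein were measured by MALDI-TOF. For tryptic mapping, 5–50 pmol protein was reduced with DTT, alkylated with iodoacetamide and digested overnight at 37 °C.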
# [8] = tested on: Mycobacterium tuberculosis; test: Inhibition of Mycobacterium tuberculosis LipY at 40 molar excess compound concentration pre-incubated for 30 mins with enzyme before substrate addition by pH-stat technique
# [9] = target: Monoacylglycerol lipase (Mycobacterium tuberculosis H37Rv) (UniProt O07427); test: Inhibition of Mycobacterium tuberculosis Rv0183 assessed as residual enzyme activity pre-incubated for 30 mins with enzyme before substrate addition by pH-stat technique; outline: as §1
# [10] = target: Monoacylglycerol lipase (Mycobacterium tuberculosis H37Rv) (UniProt O07427); test: Inhibition of Mycobacterium tuberculosis Rv0183 assessed as half inactivation time pre-incubated with enzyme before substrate addition by pH-stat technique
# Outline: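 For the time course, Rv0183 was exposed to inhibitor at xI 4 at 25 °C without bile salt for 1 h. Residual activity was read at intervals by pH-stat at 37 °C using 100 µL MC18 in 15 mL 2.5 mM Tris-HCl pH 8.0, 150 mM NaCl, 3 mM NaTDC. t1/2 was derived from the curve. Runs were done at least in duplicate.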
# [11] = target: Monoacylglycerol lipase (Mycobacterium tuberculosis H37Rv) (UniProt O07427); test: as §2, with “Mycobacterium tuberculosis Rv0183” for “Fusarium solani pisi cutinase”; outline: as §3
# [12] = tested on: Mycobacterium tuberculosis; test: Inhibition of Mycobacterium tuberculosis LipY assessed as half inactivation time pre-incubated with enzyme before substrate addition by pH-stat technique
# Outline: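 LipY was incubated with inhibitor at xI 4 at 25 °C without NaTDC for up to 1 h. At time points, residual activity was titrated by pH-stat at 37 °C on TC4 emulsion in 2.5 mM Tris-HCl pH 7.5, 300 mM NaCl, 3 mM NaTDC. Half-inactivation time came from the curve. Runs were done at least in duplicate.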
# [13] = tested on: Mycobacterium tuberculosis; test: as §2, with “Mycobacterium tuberculosis LipY” for “Fusarium solani pisi cutinase”; outline: as §3
# [14] = target: T3, Gastric triacylglycerol lipase (Canis lupus familiaris); test: Inhibition of dog recombinant gastric lipase expressed in transgenic maize pre-incubated for 30 mins with enzyme before substrate addition by pH-stat technique; type: tissue-based; conditions: Stomach
# Outline: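 Gastric lipase was incubated 30 min at 25 °C with 4 mM NaTDC at inhibitor xI 2–100. Residual activity was measured by pH-stat at 37 °C on TC4 emulsion in 150 mM NaCl, 2 mM NaTDC, 2 µM BSA, pH 5.5. xI50 is the molar excess halving activity. At least duplicate.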
# [15] = target: T1, Pancreatic triacylglycerol lipase (Homo sapiens)
# [16] = target: T2, Pancreatic lipase-related protein 2 (Cavia porcellus); test: Inhibition of guinea pig recombinant PLRP2 expressed in Aspergillus oryzae pre-incubated for 30 mins with enzyme before substrate addition by pH-stat technique
# Monoacylglycerol lipase (Mycobacterium tuberculosis H37Rv), sequence (O07427 whole entry): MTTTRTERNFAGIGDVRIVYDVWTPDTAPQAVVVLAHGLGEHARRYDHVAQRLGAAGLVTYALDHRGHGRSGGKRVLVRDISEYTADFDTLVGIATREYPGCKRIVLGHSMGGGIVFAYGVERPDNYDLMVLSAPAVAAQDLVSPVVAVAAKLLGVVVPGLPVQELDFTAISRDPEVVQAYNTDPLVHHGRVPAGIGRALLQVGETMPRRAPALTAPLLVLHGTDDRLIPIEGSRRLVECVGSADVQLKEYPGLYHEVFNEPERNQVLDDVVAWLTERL
SMILES,inhibition [1],inhibition [2],inhibition [3],XI50 [4],XI50 [5],XI50 [6],Activity [7],inhibition [8],Activity [9],T1/2 [10],Activity [11],T1/2 [12],Activity [13],XI50 [14],XI50 [15],XI50 [16]
CCCCCCCCCCCCCCCCCCOP1(=O)CCCC(C(=O)OC)=C(C)O1 (configuration not stated),inactive,inactive,inactive,inactive,0.95 molar excess,0.59 molar excess,,,,,,,,,,
CCCCC[C@@H]1CC[P@@](=O)(OC)OC(C)=C1C(=O)OC (racemic),inactive,inactive,inactive,2.7 molar excess,1.42 molar excess,> 100 molar excess,,,,,,,,,,
CCCCCCCCCCCCCCCC[C@@H]1CC[P@@](=O)(OC)OC(C)=C1C(=O)OC (racemic),inactive,inactive,inactive,1.32 molar excess,2.54 molar excess,0.6 molar excess,,,,,,,,,,
CCCCC[C@@H]1CC[P@](=O)(OC)OC(C)=C1C(=O)OC (racemic),inactive,inactive,inactive,3.79 molar excess,26.2 molar excess,> 100 molar excess,,,,,,,,,,
COP1(=O)CCCC(CO)=C(C)O1 (racemic),inactive,inactive,inactive,inactive,> 100 molar excess,inactive,,,,,,,,,,
COC(=O)C1=C(C)OP(=O)(OC)CCC1 (racemic),inactive,inactive,inactive,30.5 molar excess,1.39 molar excess,> 100 molar excess,233 Da,14%,,,,,,,,
CCCCCCCCCCCCCCCCCC[C@@H]1CC[P@](=O)(OC)OC(C)=C1C(=O)OC (racemic),inactive,inactive,inactive,> 100 molar excess,7.26 molar excess,7.47 molar excess,,,,,,,,,,
CCCCCCCCCCCCCCCCCC[C@@H]1CC[P@@](=O)(OC)OC(C)=C1C(=O)OC (racemic),inactive,inactive,inactive,3.15 molar excess,1.18 molar excess,0.77 molar excess,,,,,,,,,,
CCCCCCCCCCCC[C@@H]1CC[P@](=O)(OC)OC(C)=C1C(=O)OC (racemic),inactive,inactive,inactive,2.44 molar excess,3.63 molar excess,6.14 molar excess,,,,,,,,,,
CCCCCCCCCC[C@@H]1CC[P@@](=O)(OC)OC(C)=C1C(=O)OC (racemic),inactive,inactive,inactive,1.13 molar excess,1.98 molar excess,2.81 molar excess,,,6%,86.4 s,377 Da,,,,,
CCCCCCCCCCCCCCCCOP1(=O)CCCC(C(=O)OC)=C(C)O1 (configuration not stated),inactive,inactive,inactive,inactive,0.56 molar excess,0.83 molar excess,,,,,,9.6 s,444 Da,,,
CCCCCCCCCCC[C@@H](C[C@@H]1OC(=O)[C@H]1CCCCCC)OC(=O)[C@H](CC(C)C)NC=O,,,,> 200 molar excess,2.52 molar excess,7.07 molar excess,,,,,,,,5.6 molar excess,18.4 molar excess,0.53 molar excess
CCCCCC1CCP(=O)(OC)OC(C)=C1C(=O)OC (racemic),,,,,,,,14%,,,,,,,,
CCCCCCCCCCCCCCCC[C@@H]1CC[P@](=O)(OC)OC(C)=C1C(=O)OC (racemic),inactive,inactive,inactive,> 100 molar excess,4.43 molar excess,3.47 molar excess,,,,,,,,,,
CCCCCCCCCCCC[C@@H]1CC[P@@](=O)(OC)OC(C)=C1C(=O)OC (racemic),inactive,inactive,inactive,5.23 molar excess,2 molar excess,3.46 molar excess,,,,,,,,,,
CO[P@]1(=O)CC[C@@H]2COC(=O)C2=C(C)O1 (racemic),inactive,inactive,inactive,43.2 molar excess,8.77 molar excess,> 100 molar excess,,14%,,,,,,,,
CCCCCCCCCC[C@@H]1CC[P@](=O)(OC)OC(C)=C1C(=O)OC (racemic),inactive,inactive,inactive,3.57 molar excess,14.6 molar excess,25.8 molar excess,,,,,,,,,,
CO[P@@]1(=O)CC[C@@H]2COC(=O)C2=C(C)O1 (racemic),inactive,inactive,inactive,41.6 molar excess,4.49 molar excess,> 100 molar excess,,14%,,,,,,,,
